This passage reports IC50 results from ChEMBL document CHEMBL1153591, “Exploring bis-(indolyl)methane moiety as an alternative and innovative CAP group in the design of histone deacetylase (HDAC) inhibitors” (Bioorg Med Chem Lett, 2009).

SMILES strings stand for the structures.

The target of one assay is Histone deacetylase 5 (Homo sapiens, UniProt Q9UQL6). The assay is described as follows: Inhibition of human HDAC5 by fluorimetry. A digest of the protocol:
(§1)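 Each purified single HDAC isoform incubated with fluorogenic substrate, a p53 fragment (residues […], Arg-His-Lys-Lys(Ac)) carrying an ε-acetylated lysine; deacetylation releases fluorophore, read by fluorimeter. Compounds tested as 10 doses, 1:3 serial dilution starting from 50 µM solution. IC50 from dose-response inhibition curves; trichostatin A as reference compound.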

For assay [1], the target named is T1, Protein deacetylase HDAC6 (Homo sapiens, UniProt Q9UBN7).
T1 sequence (Q9UBN7 whole entry): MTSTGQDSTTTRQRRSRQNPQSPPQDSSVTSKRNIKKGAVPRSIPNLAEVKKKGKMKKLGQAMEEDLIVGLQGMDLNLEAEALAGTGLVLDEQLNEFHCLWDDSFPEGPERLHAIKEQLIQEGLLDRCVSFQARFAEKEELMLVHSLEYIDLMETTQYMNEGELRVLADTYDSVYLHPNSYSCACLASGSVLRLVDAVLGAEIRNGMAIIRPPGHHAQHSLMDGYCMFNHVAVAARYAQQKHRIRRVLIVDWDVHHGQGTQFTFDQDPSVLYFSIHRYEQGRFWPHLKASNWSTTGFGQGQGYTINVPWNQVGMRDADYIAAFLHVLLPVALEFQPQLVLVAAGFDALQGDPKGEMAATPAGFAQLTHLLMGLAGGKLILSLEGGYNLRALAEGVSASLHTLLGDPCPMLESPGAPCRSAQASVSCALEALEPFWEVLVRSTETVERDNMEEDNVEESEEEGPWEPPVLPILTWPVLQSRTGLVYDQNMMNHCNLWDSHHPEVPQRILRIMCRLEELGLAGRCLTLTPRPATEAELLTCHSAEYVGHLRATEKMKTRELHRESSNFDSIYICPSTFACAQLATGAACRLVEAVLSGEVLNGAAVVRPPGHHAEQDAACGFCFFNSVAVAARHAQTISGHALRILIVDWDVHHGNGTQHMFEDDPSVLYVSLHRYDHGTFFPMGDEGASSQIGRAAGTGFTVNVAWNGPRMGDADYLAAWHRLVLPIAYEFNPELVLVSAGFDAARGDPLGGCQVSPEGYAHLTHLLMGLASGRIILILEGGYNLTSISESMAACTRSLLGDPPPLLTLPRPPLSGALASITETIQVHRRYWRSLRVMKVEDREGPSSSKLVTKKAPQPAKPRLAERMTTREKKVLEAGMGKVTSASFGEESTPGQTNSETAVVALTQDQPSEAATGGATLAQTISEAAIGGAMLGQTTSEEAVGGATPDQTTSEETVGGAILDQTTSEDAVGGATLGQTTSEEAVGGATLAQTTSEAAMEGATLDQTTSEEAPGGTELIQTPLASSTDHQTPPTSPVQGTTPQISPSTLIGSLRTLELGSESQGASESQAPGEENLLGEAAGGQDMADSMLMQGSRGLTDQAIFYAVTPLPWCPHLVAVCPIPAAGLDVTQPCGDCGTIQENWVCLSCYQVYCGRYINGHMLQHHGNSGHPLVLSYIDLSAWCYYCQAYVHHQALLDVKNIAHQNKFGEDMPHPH
The assay is described as follows: Inhibition of human HDAC6 by fluorimetry. A digest of the protocol: as §1

Sequence of Histone deacetylase 5 (Q9UQL6 whole entry, the tested form may be a part, canonical isoform): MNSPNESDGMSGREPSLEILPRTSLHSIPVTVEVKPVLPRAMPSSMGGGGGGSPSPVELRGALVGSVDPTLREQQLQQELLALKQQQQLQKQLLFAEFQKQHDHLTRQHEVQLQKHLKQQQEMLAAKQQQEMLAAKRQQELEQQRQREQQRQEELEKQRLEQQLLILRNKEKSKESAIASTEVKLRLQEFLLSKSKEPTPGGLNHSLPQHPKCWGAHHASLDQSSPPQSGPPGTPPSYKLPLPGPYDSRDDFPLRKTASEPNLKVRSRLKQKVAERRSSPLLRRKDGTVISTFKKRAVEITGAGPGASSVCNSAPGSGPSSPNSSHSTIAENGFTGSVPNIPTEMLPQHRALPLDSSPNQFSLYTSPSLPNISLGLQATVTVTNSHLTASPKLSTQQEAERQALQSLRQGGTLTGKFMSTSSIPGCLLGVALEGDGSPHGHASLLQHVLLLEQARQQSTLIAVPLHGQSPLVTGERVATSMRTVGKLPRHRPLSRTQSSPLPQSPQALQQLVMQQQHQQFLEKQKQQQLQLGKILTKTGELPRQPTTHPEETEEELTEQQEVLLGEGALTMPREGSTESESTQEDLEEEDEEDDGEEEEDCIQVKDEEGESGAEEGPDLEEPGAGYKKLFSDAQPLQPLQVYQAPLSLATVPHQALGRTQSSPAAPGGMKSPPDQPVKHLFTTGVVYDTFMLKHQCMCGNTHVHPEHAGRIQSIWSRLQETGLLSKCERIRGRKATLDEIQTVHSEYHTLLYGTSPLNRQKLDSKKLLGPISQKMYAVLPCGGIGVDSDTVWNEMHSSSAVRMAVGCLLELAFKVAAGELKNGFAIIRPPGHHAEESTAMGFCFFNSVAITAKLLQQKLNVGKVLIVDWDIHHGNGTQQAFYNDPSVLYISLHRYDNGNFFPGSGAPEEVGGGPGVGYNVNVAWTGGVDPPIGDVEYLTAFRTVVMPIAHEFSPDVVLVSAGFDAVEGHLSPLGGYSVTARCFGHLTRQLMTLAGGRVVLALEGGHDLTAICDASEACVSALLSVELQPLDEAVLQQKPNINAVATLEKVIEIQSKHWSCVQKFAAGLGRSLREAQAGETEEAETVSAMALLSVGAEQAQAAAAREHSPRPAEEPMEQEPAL

As for `O=C(/C=C/c1ccc(C(c2c[nH]c3ccccc23)c2c[nH]c3ccccc23)cc1)NO`, the half-inhibitory concentration (IC50) (against Histone deacetylase 5; in assay [1]) was 4.9 µM each time.
